For 1 compound, Activity, Time and Papp results are on record in ChEMBL document CHEMBL4422614 (Eur J Med Chem, 2019).

The nature of series [1]: Antioxidant activity assessed as trolox equivalent of AAPH-induced radical scavenging activity at 10 to 20 uM preincubated for 10 mins followed by AAPH addition measured every minute for 120 mins by ORAC fluorescein assay. The format is functional. A digest of the protocol: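 ORAC values are expressed as trolox equivalents, mean ± SD of three independent experiments.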

The subject of series [2] is Mus musculus. The experiment in a line: Cognition enhancement activity in amyloid beta (25 to 35 residues) induced C57BL/6J mouse model of Alzheimer's disease assessed as decrease in escape latancy at 4 mg/kg/day, ig administered for 26 consecutive days by Morris water maze test. The series is classed as functional, organism-based. A digest of the protocol: (§1)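 Mice were randomized into 7 groups. All except sham got an ICV injection of Aβ25-35 (3 nmol); sham got the same volume of saline ICV. Dosing was intragastric daily for 26 days, with 0.5% CMC-Na as vehicle for sham and model. Body weight, diarrhea and emesis-like behavior were monitored.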

The subject of series [3] is Mus musculus. In words: Cognition enhancement activity in amyloid beta (25 to 35 residues) induced C57BL/6J mouse model of Alzheimer's disease assessed as swimming speed at 4 mg/kg/day, ig administered for 26 consecutive days by Morris water maze test (reference value: 15.6 +/- 2.4 cm/sec). The format is functional. A digest of the protocol:
as §1

Series [4] concerns Mus musculus. The experiment in a line: Cognition enhancement activity in amyloid beta (25 to 35 residues) induced C57BL/6J mouse model of Alzheimer's disease assessed as increase in number of virtual platform crossing at 4 mg/kg/day, ig administered for 26 consecutive days by Morris water maze test. The format is functional, organism-based. A digest of the protocol: as §1
Series [5] has as its system Mus musculus. The experiment in a line: Cognition enhancement activity in amyloid beta (25 to 35 residues) induced C57BL/6J mouse model of Alzheimer's disease assessed as swimming path length in virtual platform at 4 mg/kg/day, ig administered for 26 consecutive days by Morris water maze test (10.2 +/- 3.2 cm). The series is classed as functional. A digest of the protocol: as §1

The subject of series [6] is Mus musculus. In words: Cognition enhancement activity in amyloid beta (25 to 35 residues) induced C57BL/6J mouse model of Alzheimer's disease assessed as swimming time in effective region at 4 mg/kg/day, ig administered for 26 consecutive days by Morris water maze test (4.3 +/- 1.3 sec). The format is functional. A digest of the protocol:
as §1

Series [7] deals with Mus musculus. In words: Neuroprotection in amyloid beta (25 to 35 residues) induced C57BL/6J mouse model of Alzheimer's disease assessed as reduction in ratio of apoptotic neuron in CA1 hippocampus region at 4 mg/kg/day, ig administered for 26 consecutive days by hematoxylin and eosin staining-based light microscopic analysis (reference value: 40.6 +/- 12.5%). The series is classed as ADME, organism-based. Also noted: scale not given: the % may be the effect or the level left. The settings on record: in vivo, po. A digest of the protocol: (§2)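 Hippocampal CA1, CA3 and DG neurons were stained with H&E after the Aβ25-35 ICV model and 26-day intragastric dosing. Denatured cell index = denatured cells/total cells, n = 5. Values are mean ± SD, two-way ANOVA versus model.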

In series [8] the test system is Mus musculus. The experiment in a line: Neuroprotection in amyloid beta (25 to 35 residues) induced C57BL/6J mouse model of Alzheimer's disease assessed as reduction in ratio of apoptotic neuron in CA3 hippocampus region at 4 mg/kg/day, ig administered for 26 consecutive days by hematoxylin and eosin staining-based light microscopic analysis (reference value: 80.2 +/- 8.6%). The format is ADME, organism-based. Also noted: scale not given: the % may be the effect or the level left. The settings on record: in vivo, po. A digest of the protocol:
as §2

For series [9], the system named is Mus musculus. In words: Neuroprotection in amyloid beta (25 to 35 residues) induced C57BL/6J mouse model of Alzheimer's disease assessed as reduction in ratio of apoptotic neuron in DG hippocampus region at 4 mg/kg/day, ig administered for 26 consecutive days by hematoxylin and eosin staining-based light microscopic analysis (reference value: 55.8 +/- 7.2%). The format is ADME, organism-based. Also noted: scale not given: the % may be the effect or the level left. The settings on record: in vivo, po. A digest of the protocol: as §2

Series [10] is described as follows: in vitro. The settings on record: PAMPA. (In general: PAMPA measures passive passage across an artificial lipid membrane.)

Molecules are shown by their SMILES. Calls of active or inactive are those of the source. The rule behind the calls is not given here.

In general, Papp refers to a coefficient for how fast a substance crosses the barrier. For the compound `O=C(Nc1c(Cl)cncc1Cl)c1ccc(OC(F)F)c(OCC2CC2)c1` [ROFLUMILAST], the Activity in series [1] was 0.067 equiv; in series [3], 14.5 cm/s; in series [5], 16 cm; in [7], 16.5%; in [8], 38.7%; in series [9], 25.1%. Moreover, the outcome in series [2] and in [4] was Active. In addition, the Time in series [6] was determined as 5.4 s. Also, the Papp at 10 h, 100 ug/ml in series [10] is 9.22 ×10⁻⁶ cm/s.
